Results reported in ChEMBL document CHEMBL1687788, “Characterization of two newly identified genes, vgaD and vatH, [corrected] conferring resistance to streptogramin A in Enterococcus faecium” (2010).
Converted amounts (≈) assume the structure as drawn.

How the values were obtained:
Format in all cases: functional
[1] = test system: Enterococcus faecium; experiment: Antibacterial activity against quinupristin-dalfopristin resistant and ermB gene expressing Enterococcus faecium isolate CS121 containing streptogramin A resistance genes vatG and vgaD isolated from poultry stool samples
[2] = test system: Enterococcus faecium; experiment: Antibacterial activity against quinupristin-dalfopristin resistant and ermB gene expressing Enterococcus faecium isolate CS106 containing streptogramin A resistance genes vatG and vgaD isolated from poultry stool samples
[3] = test system: Enterococcus faecium; experiment: Antibacterial activity against quinupristin-dalfopristin resistant and ermB gene expressing Enterococcus faecium isolate CS103 containing streptogramin A resistance genes vatG and vgaD isolated from poultry stool samples
[4] = test system: Enterococcus faecium; experiment: Antibacterial activity against quinupristin-dalfopristin resistant and ermB gene expressing Enterococcus faecium isolate CS098 containing streptogramin A resistance genes vatG and vgaD isolated from poultry stool samples
[5] = test system: Enterococcus faecium; experiment: Antibacterial activity against quinupristin-dalfopristin resistant and ermB gene expressing Enterococcus faecium isolate AS115 containing streptogramin A resistance genes vatG and vgaD isolated from poultry stool samples
In short: (§1)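 Isolates were recovered from fecal samples (human, poultry, swine; 2000/2003) or retail meat (2003). Samples were enriched in Enterococcosel broth for 48 h at 37°C, then streaked on Enterococcosel agar containing Q-D at 2 μg/ml to select resistant E. faecium. vatG and vgaD were detected by PCR with gene-specific primers: 30 cycles, annealing at 55°C.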

[6] = test system: Enterococcus faecium; experiment: Antibacterial activity against quinupristin-dalfopristin resistant and ermB and vanA gene expressing Enterococcus faecium isolate C19 containing streptogramin A resistance genes vatG and vgaD isolated from poultry stool samples
[7] = test system: Enterococcus faecium; experiment: Antibacterial activity against quinupristin-dalfopristin resistant and ermB and vanA gene expressing Enterococcus faecium isolate A15 containing streptogramin A resistance genes vatG and vgaD isolated from poultry stool samples; in short: as §1
[8] = test system: Enterococcus faecium; experiment: Antibacterial activity against quinupristin-dalfopristin resistant Enterococcus faecium isolate ES022 containing streptogramin A resistance genes vatG and vgaD isolated from swine stool samples
[9] = test system: Enterococcus faecium; experiment: Antibacterial activity against quinupristin-dalfopristin resistant and ermB gene expressing Enterococcus faecium isolate KS46 containing streptogramin A resistance genes vatG and vgaD isolated from healthy human stool samples
[10] = test system: Enterococcus faecium; experiment: Antibacterial activity against quinupristin-dalfopristin resistant and ermB gene expressing Enterococcus faecium isolate JS79 containing streptogramin A resistance genes vatG and vgaD isolated from healthy human stool samples
[11] = test system: Enterococcus faecium; experiment: Antibacterial activity against quinupristin-dalfopristin resistant and vanA gene expressing Enterococcus faecium isolate GAV04 containing streptogramin A resistance genes vatG and vgaD isolated from chicken meat samples
[12] = test system: Enterococcus faecium; experiment: Antibacterial activity against quinupristin-dalfopristin resistant and vanA gene expressing Enterococcus faecium isolate GAV12 containing streptogramin A resistance genes vatG and vgaD isolated from chicken meat samples; in short: as §1
[13] = test system: Enterococcus faecium; experiment: Antibacterial activity against quinupristin-dalfopristin abd erythromycin sensitive aEnterococcus faecium U201 transconjugants receiving ermB genes and vatG gene from quinupristin-dalfopristin resistant Enterococcus faecium isolate
In short: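 Transconjugants came from broth mating: donor and recipient overnight M17 cultures were mixed 1:1 into fresh M17 broth for 6 h at 37°C. Selection was on BHI agar with erythromycin (100 μg/ml) and ampicillin (100 μg/ml) for 24 h at 37°C. The erythromycin and Q-D MICs were compared with the donor's.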

CC[C@H]1OC(=O)[C@H](C)[C@@H](O[C@H]2C[C@@](C)(OC)[C@@H](O)[C@H](C)O2)[C@H](C)[C@@H](O[C@@H]2O[C@H](C)C[C@H](N(C)C)[C@H]2O)[C@](C)(O)C[C@@H](C)C(=O)[C@H](C)[C@@H](O)[C@]1(C)O [ERYTHROMYCIN]
MIC [1]: 256 µg/mL (≈ 349 µM)
MIC [2]: 256 µg/mL (≈ 349 µM)
MIC [3]: 256 µg/mL (≈ 349 µM)
MIC [4]: 256 µg/mL (≈ 349 µM)
MIC [5]: 256 µg/mL (≈ 349 µM)
MIC [6]: 256 µg/mL (≈ 349 µM)
MIC [7]: 256 µg/mL (≈ 349 µM)
MIC [8]: 0.1 µg/mL (≈ 0.136 µM)
MIC [9]: 256 µg/mL (≈ 349 µM)
MIC [10]: 256 µg/mL (≈ 349 µM)
MIC [11]: < 1 µg/mL
MIC [12]: < 1 µg/mL
MIC [13]: 256 µg/mL (≈ 349 µM)

CN[C@H](CC(C)C)C(=O)N[C@H]1C(=O)N[C@@H](CC(N)=O)C(=O)N[C@H]2C(=O)N[C@H]3C(=O)N[C@H](C(=O)N[C@H](C(=O)O)c4cc(O)cc(O)c4-c4cc3ccc4O)[C@H](O)c3ccc(c(Cl)c3)Oc3cc2cc(c3O[C@@H]2O[C@H](CO)[C@@H](O)[C@H](O)[C@H]2O[C@H]2C[C@](C)(N)[C@H](O)[C@H](C)O2)Oc2ccc(cc2Cl)[C@H]1O [VANCOMYCIN]
MIC [1]: < 1 µg/mL
MIC [2]: < 1 µg/mL
MIC [3]: < 1 µg/mL
MIC [4]: < 1 µg/mL
MIC [5]: < 1 µg/mL
MIC [6]: 256 µg/mL (≈ 177 µM)
MIC [7]: 256 µg/mL (≈ 177 µM)
MIC [8]: < 1 µg/mL
MIC [9]: < 1 µg/mL
MIC [10]: < 1 µg/mL
MIC [11]: 256 µg/mL (≈ 177 µM)
MIC [12]: 256 µg/mL (≈ 177 µM)
